From PMC6519384 (Andrology, 2018)

Columns and labels:
blood esterases = test: Ex vivo addition of TU to blood in different blood collection tubes; format: in vitro ADME, human
Summary of the method: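 Venous blood from hypogonadal or healthy men is aliquoted (2 mL) into duplicate plain or inhibitor-containing tubes. TU in methanol (≤1% methanol) is added to 30–1000 ng/mL final, then held 30/60 min at 4 °C or RT before centrifugation. T is extracted with ethyl acetate:hexane (3:2) and measured by LC‑MS/MS (m/z 289.2/109.0, D2‑T internal standard). Results are % difference vs the average plain tube with no ester added.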

[1] = Single oral dose of 316 mg TU in hypogonadal men; format: in vivo, human; conditions: TU concentrations below 15 ng/mL; oral 316 mg TU
Summary of the method: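 Eight hypogonadal men received one 316 mg oral TU dose in a self‑emulsifying system just before a meal. Blood was drawn at −30 and 0 min, then hourly for 12 h, into plain and NaF‑EDTA tubes. T was measured by LC‑MS/MS after ethyl acetate:hexane (3:2) extraction. The % difference in T between tube types was plotted against the matching average TU, with regression.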

[2] = TU added to serum with increasing NaF, T measured; format: in vitro ADME, human; conditions: 500 ng/mL TU added to two serum samples or an aqueous solution
[3] = TU 300 ng/mL, K2EDTA (1.8 mg/mL) tube, 30 min 4 °C, Experiment 2
[4] = TU 300 ng/mL, K2EDTA (1.8 mg/mL) tube, 60 min 4 °C, Experiment 2
[5] = TU 300 ng/mL, K2EDTA (1.8 mg/mL) tube, 60 min RT, Experiment 2
[6] = TU 300 ng/mL, NaF (1.5 mg/mL) + Na2EDTA (3 mg/mL) tube, 60 min RT, Experiment 2
[7] = TU 300 ng/mL, NaF (5 mg/mL) + K2Oxalate (4 mg/mL) tube, 60 min RT, Experiment 2
[8] = TU 300 ng/mL, NaF (15 mg/mL) tube, 30 min 4 °C, Experiment 1
[9] = TU 300 ng/mL, NaF (15 mg/mL) tube, 30 min RT, Experiment 1
[10] = TU 300 ng/mL, P800 tube, 30 min 4 °C, Experiment 2
[11] = TU 300 ng/mL, P800 tube, 60 min 4 °C, Experiment 2
[12] = TU 300 ng/mL, P800 tube, 60 min RT, Experiment 2
[13] = TU 300 ng/mL, Plain tube, 30 min 4 °C, Experiment 1
[14] = TU 300 ng/mL, Plain tube, 30 min RT, Experiment 1
[15] = TU 300 ng/mL, P‐800 tube, 30 min 4 °C, Experiment 1
[16] = TU 300 ng/mL, P‐800 tube, 30 min RT, Experiment 1
[17] = TU 600 ng/mL, K2EDTA (1.8 mg/mL) tube, 30 min 4 °C, Experiment 2
[18] = TU 600 ng/mL, K2EDTA (1.8 mg/mL) tube, 60 min 4 °C, Experiment 2
[19] = TU 600 ng/mL, K2EDTA (1.8 mg/mL) tube, 60 min RT, Experiment 2
[20] = TU 600 ng/mL, NaF (1.5 mg/mL) + Na2EDTA (3 mg/mL) tube, 60 min RT, Experiment 2
[21] = TU 600 ng/mL, NaF (5 mg/mL) + K2Oxalate (4 mg/mL) tube, 60 min RT, Experiment 2
[22] = TU 600 ng/mL, NaF (15 mg/mL) tube, 30 min 4 °C, Experiment 1
[23] = TU 600 ng/mL, NaF (15 mg/mL) tube, 30 min RT, Experiment 1
[24] = TU 600 ng/mL, P800 tube, 30 min 4 °C, Experiment 2
[25] = TU 600 ng/mL, P800 tube, 60 min 4 °C, Experiment 2
[26] = TU 600 ng/mL, P800 tube, 60 min RT, Experiment 2
[27] = TU 600 ng/mL, Plain tube, 30 min 4 °C, Experiment 1
[28] = TU 600 ng/mL, Plain tube, 30 min 4 °C, Experiment 2
[29] = TU 600 ng/mL, Plain tube, 30 min RT, Experiment 1
[30] = TU 600 ng/mL, Plain tube, 60 min 4 °C, Experiment 2
[31] = TU 600 ng/mL, Plain tube, 60 min RT, Experiment 2
[32] = TU 600 ng/mL, P‐800 tube, 30 min 4 °C, Experiment 1
[33] = TU 600 ng/mL, P‐800 tube, 30 min RT, Experiment 1

CCCCCCCCCCC(=O)O[C@H]1CC[C@H]2[C@@H]3CCC4=CC(=O)CC[C@]4(C)[C@H]3CC[C@]12C [TU, testosterone undecanoate]
% difference vs. no TU added (blood esterases; [3]): +20.5% | Measured T (blood esterases; [3]): 534.5 ng/dL | % difference vs. no TU added (blood esterases; [4]): +14.7% | Measured T (blood esterases; [4]): 521.5 ng/dL | % difference vs. no TU added (blood esterases; [5]): +129.7% | Measured T (blood esterases; [5]): 1105.0 ng/dL | % difference vs. no TU added (blood esterases; [6]): +57.5% | Measured T (blood esterases; [6]): 705.0 ng/dL | % difference vs. no TU added (blood esterases; [7]): +79.5% | Measured T (blood esterases; [7]): 717.0 ng/dL | % difference vs. no TU added (blood esterases; [8]): −0.6% | Measured T (blood esterases; [8]): 269.5 ng/dL | % difference vs. no TU added (blood esterases; [9]): +16.4% | Measured T (blood esterases; [9]): 301.5 ng/dL | % difference vs. no TU added (blood esterases; [10]): +13.1% | Measured T (blood esterases; [10]): 492.5 ng/dL | % difference vs. no TU added (blood esterases; [11]): +3.3% | Measured T (blood esterases; [11]): 491.5 ng/dL | % difference vs. no TU added (blood esterases; [12]): +100.9% | Measured T (blood esterases; [12]): 860.0 ng/dL | % difference vs. no TU added (blood esterases; [13]): +17.9% | Measured T (blood esterases; [13]): 412.0 ng/dL | Measured T (blood esterases; TU 300 ng/mL, Plain tube, 30 min 4 °C, Experiment 2): 624.5 ng/dL | % difference vs. no TU added (blood esterases; [14]): +43.1% | Measured T (blood esterases; [14]): 505.0 ng/dL | Measured T (blood esterases; TU 300 ng/mL, Plain tube, 60 min 4 °C, Experiment 2): 741.5 ng/dL | Measured T (blood esterases; TU 300 ng/mL, Plain tube, 60 min RT, Experiment 2): 984.0 ng/dL | % difference vs. no TU added (blood esterases; [15]): +18.7% | Measured T (blood esterases; [15]): 384.0 ng/dL | % difference vs. no TU added (blood esterases; [16]): +41.7% | Measured T (blood esterases; [16]): 467.0 ng/dL | % difference vs. no TU added (blood esterases; [17]): +21.6% | Measured T (blood esterases; [17]): 539.5 ng/dL | % difference vs. no TU added (blood esterases; [18]): +47.3% | Measured T (blood esterases; [18]): 669.5 ng/dL | % difference vs. no TU added (blood esterases; [19]): +266.9% | Measured T (blood esterases; [19]): 1765.0 ng/dL | % difference vs. no TU added (blood esterases; [20]): +176.0% | Measured T (blood esterases; [20]): 1235.0 ng/dL | % difference vs. no TU added (blood esterases; [21]): +171.6% | Measured T (blood esterases; [21]): 1085.0 ng/dL | % difference vs. no TU added (blood esterases; [22]): +24.2% | Measured T (blood esterases; [22]): 336.5 ng/dL | % difference vs. no TU added (blood esterases; [23]): +39.0% | Measured T (blood esterases; [23]): 360.0 ng/dL | % difference vs. no TU added (blood esterases; [24]): +18.3% | Measured T (blood esterases; [24]): 515.0 ng/dL | % difference vs. no TU added (blood esterases; [25]): +22.3% | Measured T (blood esterases; [25]): 582.0 ng/dL | % difference vs. no TU added (blood esterases; [26]): +222.4% | Measured T (blood esterases; [26]): 1380.0 ng/dL | % difference vs. no TU added (blood esterases; [27]): +30.3% | Measured T (blood esterases; [27]): 455.5 ng/dL | % difference vs. no TU added (blood esterases; [28]): +23.7% | Measured T (blood esterases; [28]): 541.0 ng/dL | % difference vs. no TU added (blood esterases; [29]): +130.6% | Measured T (blood esterases; [29]): 814.0 ng/dL | % difference vs. no TU added (blood esterases; [30]): +88.8% | Measured T (blood esterases; [30]): 794.0 ng/dL | % difference vs. no TU added (blood esterases; [31]): +271.8% | Measured T (blood esterases; [31]): 1515.0 ng/dL | % difference vs. no TU added (blood esterases; [32]): +15.8% | Measured T (blood esterases; [32]): 374.5 ng/dL | % difference vs. no TU added (blood esterases; [33]): +95.1% | Measured T (blood esterases; [33]): 643.0 ng/dL | T measured (blood esterases; TU added 30 ng/mL, blood from four hypogonadal men, plain tubes, baseline serum T 26.0 ± 6.2 ng/dL): 48.9 ± 5.1 ng/dL | Increase in measured T from baseline (blood esterases; highest TU concentration (1000 ng/mL), blood from hypogonadal men, plain tubes): ≤ 22 fold | Reduction of overestimation of T by collecting blood into NaF tubes (blood esterases; increasing amounts of TU added to blood): 30–85% | Overestimation of measured T levels (blood esterases; increasing amounts of TU added to plain tubes, Table 3, Experiments 1 and 2): +24 to 272% | Mean difference in T concentrations between plain and NaF‐EDTA tubes [1]: ~0% | Measured T levels after incubation with different amounts of NaF [2]: did not increase
